Assay results gathered from unrelated publications.
Each line is one published result; the experiments were not run side by side.
Cell line: HepG2
Effect on: cell growth or viability

COc1ccc(NC(=O)c2c(Nc3ccccc3)sc(C(=O)NN=Cc3ccc(OC)c(O)c3)c2NC(C)=O)cc1 — viability (SRB; 10 µM, 48 h): 31.6%
Cc1cc(=O)oc2ccc(-c3cc(-c4cccs4)nc(N)n3)c(O)c12 — inhibition (MTT; 2 µg/mL, 72 h): 0%
COc1ccc(NC(=O)c2c(Nc3ccccc3)sc(C#N)c2NC(=O)CNc2ccc(O)cc2)cc1 — viability (SRB; 0.1 µM, 48 h): 85.6%
O=C(CN1C(=O)/C(=C/c2ccc([N+](=O)[O-])cc2)SC1=S)Nc1ccccc1 — inhibition (MTT; 10 µM): 22.6%
Cc1cc(=O)oc2ccc(-c3cc(-c4ccc(Br)cc4)nc(N)n3)c(O)c12 — inhibition (MTT; 8 µg/mL, 72 h): 0%
COc1cccc(NC(=O)CN2C(=O)/C(=C/c3ccc(F)cc3)SC2=S)c1 — inhibition (MTT; 10 µM): 10.2%
CC(C)(CO)Cn1nc(-c2ccc3nc(OCC(F)(F)F)ccc3c2)c2c(N)ncnc21 — GI50: > 10 µM
Cc1cc(=O)oc2ccc(-c3cc(-c4ccccc4)nc(N)n3)c(O)c12 — inhibition (MTT; 2 µg/mL, 72 h): 0%
CCOC(=O)c1ccc(N2C(N)=C(C#N)C3(C(=O)Nc4ccccc43)C(C#N)=C2O)cc1 (stereo not shown) — viability (MTT; 50 µM, 24 h): 17.9%
O=C(N/N=C/CN1CCCCC1)Nc1cc2c(Nc3ccc(F)c(Cl)c3)ncnc2cc1O[C@H]1CCOC1 — IC50 (MTT; 72 h): 0.42 µM
COc1ccc(NC(=O)c2c(Nc3ccccc3)sc(C(=O)NN=Cc3ccccc3)c2NC(C)=O)cc1 — viability (SRB; 0.1 µM, 48 h): 78.1%
CCn1cc(-c2nc(C)no2)c(=O)c2cc(F)c(N3CCCC(C)C3)cc21 (stereo not shown) — EC50 (ATP luminescence; 48 h): > 40 µM
Cc1ccc2nc(-c3ccco3)n(Cc3ccccc3)c2c1 — IC50 (MTT): 55.5 µM
COc1cccc2c1C(=O)c1c(O)c3c(c(O)c1C2=O)C[C@@](O)(C(=O)CO)C[C@@H]3O[C@H]1C[C@H](N)[C@H](O)[C@H](C)O1 — viability (MTT; 100 µM, 24 h): 6.3%
Cc1ccc2nc(-c3cccc([N+](=O)[O-])c3)[nH]c2c1 — IC50 (MTT; 48 h): 71.4 µM
Cc1ccc(-c2cc(-c3ccc4oc(=O)cc(C)c4c3O)nc(N)n2)cc1 — inhibition (MTT; 128 µg/mL, 72 h): 27%
COc1cc2ncnc(Nc3ccc(F)c(Cl)c3)c2cc1NC(=O)N/N=C/c1cccn1CCN1CCN(C)CC1 — IC50 (MTT; 72 h): 0.22 µM
COc1cccc(NC(=O)CN2C(=O)/C(=C/c3ccccc3)SC2=S)c1 — inhibition (MTT; 10 µM): 11.8%
CCOc1ccc(-c2nc3ccccc3n2Cc2ccccc2)cc1 — IC50 (MTT): 33.8 µM
COc1cc2c(c(OC)c1OC)-c1ccc(OC)c(=O)cc1[C@@H](NC(C)=O)CC2 — inhibition (MTT; 10 µM): 56.4%
CCn1cc(-c2nc(C)no2)c(=O)c2cc(F)c(N3CCC(c4ccccc4)CC3)cc21 — EC50 (ATP luminescence; 48 h): > 40 µM
Cc1cc(Nc2ccc(C(=O)N/N=C/c3ccccc3)cc2)c2cccc(O)c2n1 — inhibition (MTT; 20 µM): 48.9%
COc1ccc(C=NNC(=O)c2sc(Nc3ccccc3)c(C(=O)Nc3ccc(OC)cc3)c2NC(C)=O)cc1 — viability (SRB; 0.1 µM, 48 h): 76.5%
CCn1cc(-c2nc(C)no2)c(=O)c2cc(F)c(N3CCC(F)(F)CC3)cc21 — EC50 (ATP luminescence; 48 h): > 40 µM
CSc1ccc(-c2nc3ccc(C)cc3[nH]2)cc1 — IC50 (MTT; 48 h): > 100 µM
COc1cc2ncnc(Nc3ccc(F)c(Cl)c3)c2cc1NC(=O)N/N=C/c1cccn1CCN(C)C — IC50 (MTT; 72 h): 0.11 µM
COc1ccc(/C=C2\SC(=S)N(CC(=O)Nc3ccccc3)C2=O)cc1 — inhibition (MTT; 10 µM): 13.6%
Cc1cc(Nc2ccc(C(=O)N/N=C/c3nc4ccccc4[nH]3)cc2)c2cccc(O)c2n1 — inhibition (MTT; 20 µM): 46.4%
COc1ccc(NC(=O)c2c(Nc3ccccc3)sc(C#N)c2NC(=O)CNc2ccccc2)cc1 — viability (SRB; 10 nM, 48 h): 90.3%
CCn1cc(-c2nc(C)no2)c(=O)c2cc(F)c(N3CCCCCC3)cc21 — EC50 (ATP luminescence; 48 h): > 40 µM
Cc1ccc2nc(-c3ccc([N+](=O)[O-])cc3)n(Cc3ccccc3Cl)c2c1 — IC50 (MTT): 34.3 µM
CC(=O)Nc1cccc(-n2c(=O)n(C3CC3)c(=O)c3c(Nc4ccc(I)cc4F)n(C)c(=O)c(C)c32)c1 — viability (resazurin; 1.56 nM, 72 h): 96.4%
CCOC(=O)c1ccc(-n2c(N)c(C#N)c(CC#N)c(C#N)c2=O)cc1 — viability (MTT; 12.5 µM, 24 h): 63.6%
COc1ccc(NC(=O)c2c(Nc3ccccc3)sc(C(=O)NN=Cc3cc(OC)c(OC)c(OC)c3)c2NC(C)=O)cc1 — viability (SRB; 0.1 µM, 48 h): 76.5%
O=C(CN1C(=O)/C(=C/c2ccccn2)SC1=S)Nc1ccccc1 — inhibition (MTT; 10 µM): 10.2%
COc1ccc(NC(=O)c2c(Nc3ccccc3)sc(C#N)c2NC(=O)CNc2ccccc2Cl)cc1 — viability (SRB; 10 µM, 48 h): 79.2%
CCOC(=O)c1ccc(NC(=O)C2=C3C(=Nc4ccccc43)NC2=O)cc1 — viability (MTT; 50 µM, 24 h): 42.7%
O=C(CN1C(=O)/C(=C/c2ccccc2)SC1=S)Nc1ccccc1 — inhibition (MTT; 10 µM): 31.3%
CCOC(=O)c1ccc(-n2c(-c3ccc(C)cc3)cc(-c3ccc(O)cc3)c(C#N)c2=O)cc1 — viability (MTT; 1.56 µM, 24 h): 100%
COc1ccc(NC(=O)c2c(Nc3ccccc3)sc(C#N)c2NC(=O)CNc2ccccc2[N+](=O)[O-])cc1 — viability (SRB; 0.1 µM, 48 h): 88.3%
C=CCn1c(-c2ccc(OC)c(OC)c2)nc2ccccc21 — IC50 (MTT): 53.8 µM
Cc1cc(=O)oc2ccc(-c3cc(-c4ccc(Cl)cc4)nc(N)n3)c(O)c12 — inhibition (MTT; 32 µg/mL, 72 h): 65%
C=CCn1c(-c2ccc(Cl)cc2)nc2ccccc21 — IC50 (MTT): 58.9 µM
CCNC(=O)c1cn(CC)c2cc(N3CCC(C)CC3)c(F)cc2c1=O — EC50 (ATP luminescence; 48 h): > 40 µM
COc1ccc(-c2cc(-c3ccc4oc(=O)cc(C)c4c3O)nc(N)n2)cc1 — inhibition (MTT; 8 µg/mL, 72 h): 0%
Cc1ccc2nc(-c3ccc(Cl)c(Cl)c3)n(Cc3ccccc3)c2c1 — IC50 (MTT): > 100 µM
